The record followed here is ChEMBL document CHEMBL4229446, “Development of Novel Monoamine Oxidase-B (MAO-B) Inhibitors with Reduced Blood-Brain Barrier Permeability for the Potential Management of Noncentral Nervous System (CNS) Diseases” (J Med Chem, 2018).

Series [1] can be described thus: AUClast in C57BL/6 mouse plasma at 24.5 mg/kg, iv administered as single dose measured 24 hrs by UPLC-MS/MS analysis. In kind it is ADME, organism-based. Further details: dose 24.5 mg/kg, time 0 - last, route intravenous. A digest of the protocol: (§1)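 21 animals dosed at 0 min, 3 sacrificed at each of 0, 5, 15, 30 min, 1, 4 and 24 h. Plasma was extracted by protein precipitation with phospholipid removal. Brain was weighed, bead-homogenised in 50 mM ammonium formate and extracted in acidified organic solvent. Quantified by UPLC-MS/MS (MRM). Brain ng/g taken as ng/mL. Parameters came from noncompartmental analysis. Kp = AUClast brain/plasma.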

Series [2] in a line: Ratio of AUClast in brain to plasma in C57BL/6 mouse at 24.5 mg/kg, po administered as single dose measured 24 hrs by UPLC-MS/MS analysis. Format: ADME, organism-based. A digest of the protocol:
(§2)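 15 animals dosed, 3 sacrificed at each of 1, 2, 4, 6 and 24 h. Plasma and brain homogenate were extracted and quantified by UPLC-MS/MS. Parameters came from noncompartmental analysis. Values above or below the limit of quantification, or undetected, were omitted. Kp = AUClast brain/plasma.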

Series [3] can be described thus: Cmax in C57BL/6 mouse brain at 24.5 mg/kg, po administered as single dose measured 24 hrs by UPLC-MS/MS analysis. Format: ADME, organism-based. The arrangement: dose 24.5 mg/kg, route oral. Summed up:
as §2

Series [4] is described as follows: Tmax in C57BL/6 mouse plasma at 24.5 mg/kg, po administered as single dose measured 24 hrs by UPLC-MS/MS analysis. Format: ADME, organism-based. Summed up: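 Plasma extracted by protein precipitation/phospholipid removal and measured by UPLC-MS/MS (MRM). Parameters by noncompartmental analysis, omitting values outside quantification limits or undetected.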
A short description of series [5]: AUClast in C57BL/6 mouse brain at 24.5 mg/kg, iv administered as single dose measured 24 hrs by UPLC-MS/MS analysis. Format: ADME, organism-based. The arrangement: dose 24.5 mg/kg, route intravenous, time 0 - last. A digest of the protocol:
as §1

A short description of series [6]: AUClast in C57BL/6 mouse plasma at 24.5 mg/kg, sc administered as single dose measured 24 hrs by UPLC-MS/MS analysis. In kind it is ADME, organism-based. The arrangement: dose 24.5 mg/kg, time 0 - last, route subcutaneous. Summed up:
as §2

The nature of series [7]: Cmax in C57BL/6 mouse brain at 24.5 mg/kg, iv administered as single dose measured 24 hrs by UPLC-MS/MS analysis. Format: ADME, organism-based. Further details: dose 24.5 mg/kg, route intravenous. A digest of the protocol: as §1
A short description of series [8]: Tmax in C57BL/6 mouse brain at 24.5 mg/kg, po administered as single dose measured 24 hrs by UPLC-MS/MS analysis. In kind it is ADME, organism-based. A digest of the protocol:
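Brain portion homogenised in 50 mM ammonium formate with beads, acidified organic extraction, UPLC-MS/MS. ng/g read as ng/mL. Noncompartmental analysis; values above or below quantification limit, or undetected, excluded.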

The nature of series [9]: AUClast in C57BL/6 mouse plasma at 24.5 mg/kg, po administered as single dose measured 24 hrs by UPLC-MS/MS analysis. In kind it is ADME, organism-based. Further details: dose 24.5 mg/kg, route oral, time 0 - last. Summed up:
as §2

Series [10] addresses T1, Amine oxidase [flavin-containing] B (Homo sapiens, UniProt P27338).
T1 sequence (P27338 whole entry): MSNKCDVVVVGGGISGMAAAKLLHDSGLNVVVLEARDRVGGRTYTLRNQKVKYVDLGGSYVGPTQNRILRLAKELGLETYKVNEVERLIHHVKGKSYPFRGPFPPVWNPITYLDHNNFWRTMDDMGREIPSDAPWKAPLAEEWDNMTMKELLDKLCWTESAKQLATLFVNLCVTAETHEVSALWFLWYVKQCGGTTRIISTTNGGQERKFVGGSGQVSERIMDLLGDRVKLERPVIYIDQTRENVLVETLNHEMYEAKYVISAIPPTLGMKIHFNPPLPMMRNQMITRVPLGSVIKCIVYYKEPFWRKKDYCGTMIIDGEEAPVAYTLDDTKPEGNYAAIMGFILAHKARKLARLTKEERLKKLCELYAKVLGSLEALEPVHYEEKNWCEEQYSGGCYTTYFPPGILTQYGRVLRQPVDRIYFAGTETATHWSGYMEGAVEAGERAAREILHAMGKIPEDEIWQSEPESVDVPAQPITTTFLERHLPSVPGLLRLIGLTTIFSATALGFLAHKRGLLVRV
The series can be described thus: Inhibition of human recombinant MAO-B expressed in baculovirus infected BTI-TN-5B1-4 insect cells using benzylamine as substrate preincubated for 1 hr followed by substrate addition and measured after 30 mins by resazurin dye-based fluorescence assay. Format: cell-based. (Resazurin is reduced to fluorescent resorufin, in cell work by metabolically active cells.)

The nature of series [11]: Cmax in C57BL/6 mouse brain at 23.4 mg/kg, po administered as single dose measured 24 hrs by UPLC-MS/MS analysis. In kind it is ADME, organism-based. The arrangement: dose 23.4 mg/kg, route oral. A digest of the protocol: (§3)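 15 animals dosed, 3 killed at each of 1, 2, 4, 6 and 24 h. Plasma and brain homogenate (ammonium formate, acidified organic extraction) assayed by UPLC-MS/MS, brain ng/g taken as ng/mL. Noncompartmental parameters exclude values above/below quantification limit or undetected. Kp = AUClast brain/plasma.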

The nature of series [12]: Apparent half-life of the terminal disposition phase in C57BL/6 mouse plasma at 23.4 mg/kg, iv administered as single dose measured 24 hrs by UPLC-MS/MS analysis. Format: ADME, organism-based. Conditions: read-out: t1/2 lambda z (converted). A digest of the protocol:
(§4)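 21 animals dosed at 0 min, 3 killed per time point (0, 5, 15, 30 min, 1, 4, 24 h). Plasma extracted by protein precipitation/phospholipid removal. Brain homogenized in 50 mM ammonium formate, then extracted in acidified organic solvent. Both quantified by UPLC-MS/MS (MRM), brain ng/g taken as ng/mL. Noncompartmental analysis. Kp = AUClast brain/plasma.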

Series [13] in a line: Ratio of AUClast in brain to plasma in C57BL/6 mouse at 23.4 mg/kg, po administered as single dose measured 24 hrs by UPLC-MS/MS analysis. Format: ADME, organism-based. A digest of the protocol: as §3
The nature of series [14]: Ratio of AUClast in brain to plasma in C57BL/6 mouse at 23.4 mg/kg, iv administered as single dose measured 24 hrs by UPLC-MS/MS analysis. Format: ADME, organism-based. A digest of the protocol:
as §4

Series [15] can be described thus: AUClast in C57BL/6 mouse brain at 23.4 mg/kg, iv administered as single dose measured 24 hrs by UPLC-MS/MS analysis. In kind it is ADME, organism-based. Further details: dose 23.4 mg/kg, route intravenous, time 0 - last. A digest of the protocol: as §4
Series [16] in a line: Cmax in C57BL/6 mouse plasma at 23.4 mg/kg, iv administered as single dose measured 24 hrs by UPLC-MS/MS analysis. Format: ADME, organism-based. Further details: dose 23.4 mg/kg, route intravenous. A digest of the protocol: as §4
The nature of series [17]: AUClast in C57BL/6 mouse brain at 23.4 mg/kg, sc administered as single dose measured 24 hrs by UPLC-MS/MS analysis. In kind it is ADME, organism-based. The arrangement: dose 23.4 mg/kg, time 0 - last, route subcutaneous. A digest of the protocol: as §3
Series [18] in a line: Metabolic stability in mouse liver microsomes assessed as parent compound remaining at 1 uM after 60 mins by UPLC-MS/MS analysis. In kind it is ADME, microsome. Conditions: liver microsomes, read-out: Stability. A digest of the protocol:
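Compound at 1 μM with 0.5 mg/mL mouse or human liver microsomes in 100 mM potassium phosphate pH 7.4, 3.3 mM MgCl2, 1 mM NADPH, at 37 °C. Started with NADPH; minus-NADPH control run. Stopped at 0, 5, 15, 30, 45 and 60 min with acetonitrile/formic acid plus internal standard. Parent remaining by UPLC-MS/MS, in triplicate.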
A general note: Liver microsomes are a subcellular fraction often used to study metabolism.

Series [19] is described as follows: Cmax in C57BL/6 mouse brain at 23.4 mg/kg, iv administered as single dose measured 24 hrs by UPLC-MS/MS analysis. Format: ADME, organism-based. Further details: dose 23.4 mg/kg, route intravenous. A digest of the protocol: as §4
A short description of series [20]: Tmax in C57BL/6 mouse plasma at 23.4 mg/kg, po administered as single dose measured 24 hrs by UPLC-MS/MS analysis. Format: ADME, organism-based. A digest of the protocol:
as §3

In general, AUC(0-t) refers to exposure summed from dosing to a finite time, without extrapolation to infinity. Read a high AUC(0-t) as high exposure. By Kp is commonly meant the ratio of the level in a tissue or fluid to that in plasma or blood. In general, Cmax refers to the maximum level reached in the sampled fluid or tissue. What is called Tmax is the time at which the peak concentration occurs. Take `C[C@H](Cc1ccc(OCc2ccc(Br)c(Cl)c2)cc1)N(C)CC(=O)O`: the AUC(0-t) at 24 h in [1] was determined as 94800 ng·h/mL; in series [5], 10700 ng·h/mL; in series [6] it was 66900 ng·h/mL; in series [9] it was 104000 ng·h/mL. Besides, the Kp at 24 h in series [2] turned out to be 0.12. The Cmax in [3] amounted to 812 ng/mL; in [7], 653 ng/mL. In addition, the values for the Tmax in series [4] and in [8] were 1 h and 6 h, respectively.

The term IC50 denotes the concentration needed to halve the response being measured. As to `CN(CC(=O)O)[C@H](CC#N)Cc1ccc(OCc2ccc(Cl)c(Cl)c2)cc1`, the IC50 in series [10] was determined as 206 nM. In addition, the Cmax worked out at 91.9 ng/mL in [11], 52100 ng/mL in series [16] and 305 ng/mL in series [19]. Also, the half-life in series [12] is 0.74 h. The partition ratio (Kp) at 24 h came out at 0.002 in series [13] and 0.004 in [14]. Also, the AUC(0-t) at 24 h in series [15] came out at 183 ng·h/mL; in [17] it was 176 ng·h/mL. The remaining at 1 h, 1 µM in series [18] came out at 39%. Also, the Tmax in [20] was 1 h.
